The results in this text go back to ChEMBL document CHEMBL4393735, “Molecular modelling, synthesis, and biological evaluations of a 3,5-disubstituted isoxazole fatty acid analogue as a PPARα-selective agonist” (Bioorg Med Chem, 2019).

Calls of active or inactive are those of the source.

Experiment [1] concerns SGBS. In words: Upregulation of CEBPA gene expression in human preadipocyte derived from Simpson-Golabi-Behmel syndrome (SGBS) patient at 25 uM measured for 12 days by qRT-PCR analysis. It counts as functional, cell-based. An outline of the steps:
(§1)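 SGBS cells were differentiated with serum-free induction medium containing 25 μM test agent, 2 μM rosiglitazone or 0.1% DMSO from day 0. IBMX and dexamethasone were removed on day 4 and medium was renewed on day 8. RNA was taken on days 0, 4, 8 and 12 for qPCR, normalized to TBP and to day 0. At least three biological replicates in duplicate, two-way ANOVA with Bonferroni.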
A general note: Quantitative PCR measures a nucleic acid by following its amplification.

For experiment [2], the target named is T1, Peroxisome proliferator-activated receptor alpha (Homo sapiens) (UniProt Q07869).
T1 sequence (whole entry): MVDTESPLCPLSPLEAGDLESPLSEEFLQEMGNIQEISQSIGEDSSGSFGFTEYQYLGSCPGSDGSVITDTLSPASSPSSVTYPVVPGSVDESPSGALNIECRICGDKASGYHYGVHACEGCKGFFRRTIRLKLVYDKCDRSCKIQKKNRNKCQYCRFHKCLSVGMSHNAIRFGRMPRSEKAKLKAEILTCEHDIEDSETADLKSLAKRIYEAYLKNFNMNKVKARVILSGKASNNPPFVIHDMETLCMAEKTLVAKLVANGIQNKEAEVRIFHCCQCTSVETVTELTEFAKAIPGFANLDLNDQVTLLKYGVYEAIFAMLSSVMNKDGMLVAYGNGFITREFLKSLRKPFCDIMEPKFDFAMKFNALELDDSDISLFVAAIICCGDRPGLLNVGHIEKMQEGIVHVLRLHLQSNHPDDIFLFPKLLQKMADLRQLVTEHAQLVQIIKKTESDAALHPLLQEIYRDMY
Briefly: Agonist activity at PPARalpha in human Huh7 cells assessed as PPARA mRNA expression at 50 uM measured after 18 hrs by qRT-PCR analysis. The format is cell-based. The method, boiled down: (§2)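 Treatment for 18 h at 50 μM (or 1 μM for the 1 μM agents), DMSO vehicle. Harvested for qPCR. mRNA normalized to TBP by the comparative threshold method, expressed relative to DMSO control. Two biological replicates run in duplicate, mean ± SEM. Primary hepatocytes came from male C57BL/6N mice aged 7–8 weeks, isolated by portal-vein perfusion and digestion, seeded on collagen I and used on day 2. HuH-7 cells were kept in DMEM with 10% FBS and ITS.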

The target in experiment [3] is T2, Peroxisome proliferator-activated receptor alpha (Mus musculus) (UniProt P23204).
T2 sequence (whole entry): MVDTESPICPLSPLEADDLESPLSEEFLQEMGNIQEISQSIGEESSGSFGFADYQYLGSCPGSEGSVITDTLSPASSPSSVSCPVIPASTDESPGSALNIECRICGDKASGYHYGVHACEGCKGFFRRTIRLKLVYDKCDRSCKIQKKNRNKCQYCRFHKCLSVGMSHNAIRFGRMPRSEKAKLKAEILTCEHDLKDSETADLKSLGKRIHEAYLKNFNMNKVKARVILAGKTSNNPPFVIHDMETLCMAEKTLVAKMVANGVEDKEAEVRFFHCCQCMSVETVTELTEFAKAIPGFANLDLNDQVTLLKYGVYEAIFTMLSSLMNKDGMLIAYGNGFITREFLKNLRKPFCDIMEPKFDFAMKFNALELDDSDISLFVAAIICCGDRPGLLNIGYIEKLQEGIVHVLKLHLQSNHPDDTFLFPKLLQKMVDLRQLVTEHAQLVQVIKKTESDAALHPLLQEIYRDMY
Briefly: Agonist activity at PPARalpha in C57BL/6N mouse primary hepatocytes assessed as PPARA mRNA expression at 50 uM measured after 18 hrs by qRT-PCR analysis. The format is cell-based. The method, boiled down:
as §2

Experiment [4] deals with SGBS. Briefly: Upregulation of ADIPOQ gene expression in human preadipocyte derived from Simpson-Golabi-Behmel syndrome (SGBS) patient at 25 uM measured for 12 days by qRT-PCR analysis. It counts as functional, cell-based. An outline of the steps: as §1
Experiment [5] deals with SGBS. In words: Upregulation of ACSL1 gene expression in human preadipocyte derived from Simpson-Golabi-Behmel syndrome (SGBS) patient at 25 uM measured for 12 days by qRT-PCR analysis. It counts as functional, cell-based. The method, boiled down: as §1
The test system of experiment [6] is SGBS. In words: Upregulation of PLIN1 gene expression in human preadipocyte derived from Simpson-Golabi-Behmel syndrome (SGBS) patient at 25 uM measured for 12 days by qRT-PCR analysis. The format is functional, cell-based. The method, boiled down:
as §1

The target of experiment [7] is T1, Peroxisome proliferator-activated receptor alpha (Homo sapiens). Briefly: Agonist activity at PPARalpha in human Huh7 cells assessed as SCD1 mRNA expression at 50 uM measured after 18 hrs by qRT-PCR analysis. It counts as cell-based. An outline of the steps: as §2
Experiment [8] concerns SGBS. Briefly: Upregulation of ANGPTL4 gene expression in human preadipocyte derived from Simpson-Golabi-Behmel syndrome (SGBS) patient at 25 uM measured for 12 days by qRT-PCR analysis. It counts as functional, cell-based. The method, boiled down:
as §1

The subject of experiment [9] is SGBS. Briefly: Upregulation of FABP4 gene expression in human preadipocyte derived from Simpson-Golabi-Behmel syndrome (SGBS) patient at 25 uM measured for 12 days by qRT-PCR analysis. The format is functional, cell-based. The method, boiled down: as §1
Experiment [10] has as its system SGBS. Briefly: Upregulation of CD36 gene expression in human preadipocyte derived from Simpson-Golabi-Behmel syndrome (SGBS) patient at 25 uM measured for 12 days by qRT-PCR analysis. It counts as functional, cell-based. The method, boiled down:
as §1

For experiment [11], the target named is T2, Peroxisome proliferator-activated receptor alpha (Mus musculus). Briefly: Agonist activity at PPARalpha in C57BL/6N mouse primary hepatocytes assessed as SCD1 mRNA expression at 50 uM measured after 18 hrs by qRT-PCR analysis. The format is cell-based. An outline of the steps: as §2
Experiment [12] addresses T1, Peroxisome proliferator-activated receptor alpha (Homo sapiens). In words: Agonist activity at PPARalpha in human Huh7 cells assessed as SREBF1 mRNA expression at 50 uM measured after 18 hrs by qRT-PCR analysis. The format is cell-based. The method, boiled down:
as §2

The subject of experiment [13] is SGBS. In words: Induction of adipocyte differentiation in human preadipocyte derived from Simpson-Golabi-Behmel syndrome (SGBS) patient assessed as lipid accumulation at 25 uM measured for 12 days by Oil red O staining based microscopic analysis. It counts as functional, cell-based. The method, boiled down: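 Differentiation of SGBS preadipocytes was started in serum-free medium with transferrin, insulin, T3, hydrocortisol, IBMX and dexamethasone, plus 25 μM test agent, 2 μM rosiglitazone or 0.1% DMSO. On day 4 medium was switched to lack IBMX and dexamethasone, and it was renewed on day 8. Cells were fixed with 4% PFA and stained with 0.3% Oil Red O on days 0, 4, 8 and 12, then photographed.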

Experiment [14] concerns SGBS. In words: Upregulation of PPARgamma gene expression in human preadipocyte derived from Simpson-Golabi-Behmel syndrome (SGBS) patient at 25 uM measured for 12 days by qRT-PCR analysis. The format is functional, cell-based. An outline of the steps: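 SGBS cells grown 4 days in biotin/D-pantothenate medium, then differentiated without FBS (apo-transferrin, insulin, T3, hydrocortisol, IBMX, dexamethasone) with 25 μM compound or 0.1 % DMSO added from day 0. After 4 days, switched to maintenance medium without IBMX/dexamethasone, renewed day 8. qPCR on days 0, 4, 8, 12, normalized to TBP (comparative threshold) and to day 0. Minimum three biological replicates in duplicate, mean ± SEM.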

The target in experiment [15] is T2, Peroxisome proliferator-activated receptor alpha (Mus musculus). Briefly: Agonist activity at PPARalpha in C57BL/6N mouse primary hepatocytes assessed as SREBF1 mRNA expression at 50 uM measured after 18 hrs by qRT-PCR analysis. It counts as cell-based. The method, boiled down:
as §2

With `CCCCCCCC(=O)/C=C/CCCCCC(=O)O`, the result (with SGBS [1]; in experiment [3]; in the experiment on SGBS [4]; in the experiment on SGBS [5]; with SGBS [6]; with SGBS [8]) was Active. Besides, the outcome in the experiment on SGBS [9], in the experiment with SGBS [10], with SGBS [13] and in the experiment on SGBS [14] was Active. The result in [2], in experiment [7], in experiment [11], in experiment [12] and in experiment [15] was inactive.
Turning to `CCCCC/C=C/C(=O)CCCCCCCC(=O)O`, the result (in the experiment with SGBS [1]; in [3]; in the experiment with SGBS [4]; in the experiment on SGBS [5]; in the experiment with SGBS [6]; in the experiment with SGBS [8]) was Active. Besides, the result in the experiment with SGBS [9], in the experiment on SGBS [10], in the experiment with SGBS [13] and with SGBS [14] was Active. Moreover, the outcome in experiment [2], in [7], in experiment [11], in experiment [12] and in experiment [15] was inactive.
